ChEMBL document CHEMBL1157378, “Role for cell density in antifungal drug resistance in Candida albicans biofilms” (2007)
Converted amounts (≈) assume the structure as drawn. The source made the active and inactive calls. No cut-off for these calls is given here.

Legend:
Candida albicans [1] = test: Antimicrobial activity against Cdr1, Cdr2 and Mdr1 deficient Candida albicans DSY1050 at planktonic cell density of 10^3 cells/ml after 48 hrs by XTT assay; assay type: functional; conditions: DSY1050, 48 h
Method in brief: (§1)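 YNB-grown yeast (50 mM glucose, room temperature, shaken, to ~2 x 10^8 cells/ml) washed into MOPS-buffered RPMI 1640 with L-glutamine and set to the stated density. Exposed to twofold serial drug dilutions (1,024 to 0.0313 µg/ml) at 37°C, 48 h (caspofungin 24 h), with drug-free controls. Read-out: XTT (0.5 g/liter) plus 1 µM menadione, formazan at 490 nm.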

Candida albicans [2] = test: Antimicrobial activity against Candida albicans SC5314 dissociated biofilms at cell density of 10^3 cells/ml after 48 hrs by XTT assay; assay type: functional; conditions: SC5314, 48 h
Method in brief: (§2)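 Polystyrene-well biofilms (48 h, 37°C) washed, then broken up in 100 µl RPMI by scraping and aspiration. Cells used undiluted (about 2 x 10^8 cells/ml equivalent) or adjusted by A600 against a hemacytometer-calibrated yeast standard curve. Drug exposure at 37°C for 48 h (caspofungin 24 h), then XTT/menadione read at 490 nm.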

Candida albicans [3] = test: Antimicrobial activity against Candida albicans GDH2346 intact biofilms after 48 hrs by XTT assay; assay type: functional; conditions: GDH2346, 48 h
Method in brief: (§3)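 Biofilm seeded at 1 x 10^6 cells/ml in RPMI in polystyrene microtiter wells and grown 48 h at 37°C in a moist chamber. Washed once and drug added to the same well (twofold dilutions, 1,024 to 0.0313 µg/ml) for 48 h at 37°C (caspofungin 24 h). Read-out: XTT/menadione reduction at 490 nm.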

Candida albicans [4] = test: Antimicrobial activity against Candida albicans SC5314 at planktonic cell density of 10^3 cells/ml after 48 hrs by XTT assay; assay type: functional; conditions: SC5314, 48 h; method in brief: as §1
Candida albicans [5] = test: Antimicrobial activity against Cdr1, Cdr2 and Mdr1 deficient Candida albicans DSY1050 dissociated biofilms at cell density of 10^8 cells/ml after 48 hrs by XTT assay; assay type: functional; conditions: DSY1050, 48 h; method in brief: as §2
Candida albicans [6] = test: Antimicrobial activity against Candida albicans SC5314 dissociated biofilms grown on silicone-elastomer coated latex surface at cell density of 10^8 cells/ml at 0.25 to 8 ug/ml by XTT assay; assay type: functional, organism-based
Method in brief: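 1-cm discs of denture acrylic, PVC catheter or silicone elastomer-coated latex catheter, ethylene-oxide sterilised. Seeded with 1 ml of 1 x 10^6 cells/ml, adhesion 90 min at 37°C, washed, grown 48 h at 37°C in RPMI. Biofilm scraped off, set to 1 x 10^3 or 1 x 10^8 cells/ml, exposed to fluconazole, read by XTT at 490 nm.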

Candida albicans [7] = test: Antimicrobial activity against fluconazole-resistant Candida albicans FH5 intact biofilms after 48 hrs by XTT assay; assay type: functional; conditions: FH5, 48 h; method in brief: as §3
Candida albicans [8] = test: Antimicrobial activity against Chk1 deficient Candida albicans CHK21 dissociated biofilms at cell density of 10^8 cells/ml after 48 hrs by XTT assay; assay type: functional; conditions: CHK21, 48 h; method in brief: as §2
Candida albicans [9] = test: Antimicrobial activity against Candida albicans GDH2346 dissociated biofilms at cell density of 10^8 cells/ml after 48 hrs by XTT assay; assay type: functional; conditions: GDH2346, 48 h; method in brief: as §2
Candida albicans [10] = test: Antimicrobial activity against Cdr1, Cdr2 and Mdr1 deficient Candida albicans DSY1050 dissociated biofilms at cell density of 10^3 cells/ml after 48 hrs by XTT assay; assay type: functional; conditions: DSY1050, 48 h; method in brief: as §2
Candida albicans [11] = test: Antimicrobial activity against Cdr1, Cdr2 and Mdr1 deficient Candida albicans DSY1050 intact biofilms after 48 hrs by XTT assay; assay type: functional; conditions: DSY1050, 48 h; method in brief: as §3
Candida albicans [12] = test: Antimicrobial activity against Chk1 deficient Candida albicans CHK21 intact biofilms after 48 hrs by XTT assay; assay type: functional; conditions: CHK21, 48 h; method in brief: as §3
Candida albicans [13] = test: Antimicrobial activity against Candida albicans disaggregated biofilms; assay type: functional
Method in brief: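 Biofilm grown 48 h at 37°C in RPMI (MOPS-buffered) on polystyrene wells from 1 x 10^6 cells/ml, washed, then dissociated by scraping/aspiration in 100 µl. Used undiluted (about 2 x 10^8 cells/ml) or diluted to about 2 x 10^3 cells/ml. Twofold drug dilutions (1,024 to 0.0313 µg/ml) for 48 h at 37°C (caspofungin 24 h). Read-out is XTT/menadione reduction at 490 nm.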

Candida albicans [14] = test: Antimicrobial activity against Candida albicans SC5314 at 512 ug/ml at planktonic cell density of 5 x 10^7 cells/ml after 48 hrs by XTT assay; assay type: functional; conditions: SC5314, 48 h

OC(Cn1cncn1)(Cn1cncn1)c1ccc(F)cc1F [FLUCONAZOLE]
MIC80 (Candida albicans [1]): 0.25 µg/mL (≈ 0.816 µM) | MIC80 (Candida albicans [2]): 0.25 µg/mL (≈ 0.816 µM) | MIC80 (Candida albicans [3]): > 512 µg/mL | MIC80 (Candida albicans [4]): 0.5 µg/mL (≈ 1.63 µM) | MIC80 (Candida albicans [5]): > 64 µg/mL | Activity (Candida albicans [6]): inactive | MIC80 (Candida albicans [7]): > 512 µg/mL | MIC80 (Candida albicans [8]): > 64 µg/mL | MIC80 (Candida albicans [9]): > 64 µg/mL | MIC80 (Candida albicans [10]): 0.125 µg/mL (≈ 0.408 µM) | MIC80 (Candida albicans [11]): > 64 µg/mL | MIC80 (Candida albicans [12]): > 64 µg/mL | MIC (Candida albicans [13]): 256 µg/mL (≈ 836 µM) | inhibition at 512 µg/mL (Candida albicans [14]): 40%
